Assay results collected from several papers.
Target: Serine/threonine-protein kinase STK11 (STK11, Homo sapiens, UniProt Q15831)
One construct used (Q15831 1-433): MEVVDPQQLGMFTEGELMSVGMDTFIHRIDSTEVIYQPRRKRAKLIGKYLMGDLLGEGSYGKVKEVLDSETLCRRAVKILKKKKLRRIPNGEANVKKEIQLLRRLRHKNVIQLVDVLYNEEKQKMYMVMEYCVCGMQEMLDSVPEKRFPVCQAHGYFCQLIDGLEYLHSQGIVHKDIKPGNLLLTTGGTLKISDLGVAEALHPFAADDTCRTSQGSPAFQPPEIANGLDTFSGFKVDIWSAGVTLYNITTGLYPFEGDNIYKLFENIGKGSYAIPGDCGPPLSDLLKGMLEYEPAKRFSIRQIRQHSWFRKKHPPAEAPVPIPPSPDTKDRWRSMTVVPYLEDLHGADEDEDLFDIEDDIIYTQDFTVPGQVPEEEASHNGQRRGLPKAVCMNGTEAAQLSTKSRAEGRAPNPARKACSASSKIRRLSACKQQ

SMILES | effect on | action | method | concentration | endpoint | value
Cc1cc(NC(=O)c2cccc3cc(-c4cccc5[nH]nc(N)c45)ccc23)ccc1F | enzyme activity | inhibitor | – | 0.1 µM | activity vs control | 97%
Oc1cccc(-c2nc(N3CCOCC3)c3oc4ncccc4c3n2)c1 | enzyme activity | inhibitor | – | 10 µM | remaining activity | 62%
Cc1ccc(NC(=O)c2ccc(C)c(C(F)(F)F)c2)cc1C#Cc1nn(C2CCC(O)CC2)c2ncnc(N)c12 (stereo not shown) | cell-free assay | – | – | 10 µM | remaining signal | 94%
CCS(=O)(=O)c1cc2cc(C[C@](O)(CC(C)(C)c3ccc(F)cc3C(N)=O)C(F)(F)F)[nH]c2cn1 | cell-free assay | – | competition with immobilised ligand | 1 µM | remaining binding | 100%
O=C1NC(=O)c2cc(Nc3ccc(F)cc3)c(Nc3ccc(F)cc3)cc21 | cell-free assay | – | – | 0.5 µM | remaining signal | 98.2%
N#CC1(c2ccccn2)CCN(Cc2cc(C(=O)N3CCCC3)c(=O)n3ccccc23)CC1 | cell-free assay | – | competition with immobilised ligand | 1 µM | remaining binding | 77%
COc1cc(Cl)c(C(=O)N[C@@H](CN[C@H]2CC[C@@H](N)CC2)Cc2ccc(C#N)cc2)cc1-c1ccc(CN[C@H](C)c2ccc(C)cc2)o1 | enzyme activity | inhibitor | – | 1 µM | remaining activity | 101%
O=C1Nc2ccc(Cl)cc2C1=Cc1cc(Cl)c(O)c(Cl)c1 | cell-free assay | – | – | 0.5 µM | remaining signal | 93.1%
Cc1cnc(NC2CCOCC2)nc1-n1cnc(C(=O)NC(CN)c2cc(F)cc(Cl)c2)c1 (stereo not shown) | enzyme activity | inhibitor | radiometric | 1 µM | remaining activity | 104%
Cn1nc(C(F)(F)F)cc1-c1cnc(N2CCc3cc(S(=O)(=O)Nc4c(F)cc(Cl)cc4F)cc(N4CCCC4=O)c32)nc1 | cell-free assay | – | competition with immobilised ligand | 1 µM | remaining binding | 100%
CCCS(=O)(=O)Nc1ccc(F)c(C(=O)c2c[nH]c3ncc(-c4ccc(Cl)cc4)cc23)c1F | enzyme activity | inhibitor | – | 1 µM | inhibition | < 10%
Cc1sc(C(=O)NC2COC2)cc1-n1cc(NC(=O)Nc2c(F)cccc2Cl)cn1 | enzyme activity | inhibitor | – | 10 µM | remaining activity | 97.6%
CN(c1ccnc(CNc2nc(Nc3ccc4c(c3)CC(=O)N4)ncc2C(F)(F)F)n1)S(C)(=O)=O | cell-free assay | – | competition with immobilised ligand | 1 µM | remaining binding | 72%
O=C(Nc1cnn(-c2csc(C(=O)NC3COC3)c2)c1)Nc1ccccc1Cl | enzyme activity | inhibitor | – | 5 µM | remaining activity | 118%
Cc1cc(-n2nc(Cc3cc(F)cc(C(F)(F)F)c3)nc2C)ccc1C(N)=O | cell-free assay | – | competition with immobilised ligand | 1 µM | remaining binding | 100%
CCCOc1ccc(OC)c(F)c1C(=O)c1ccc(C(=O)N[C@@H]2CNC[C@H]2NC(=O)c2ccc3[nH]ncc3c2)cc1 | enzyme activity | inhibitor | – | 10 µM | remaining activity | 92%
Cc1ccc(C(=O)NCc2ccsc2)cc1C#Cc1cn(C(C)C)c2ncnc(N)c12 | enzyme activity | inhibitor | – | 1 µM | activity vs control | 94%
COc1cc(Nc2cnc(C#N)c(O[C@H](C)CN(C)C)n2)ncc1-c1cnn(C)c1 | enzyme activity | inhibitor | radiometric | 1 µM | remaining activity | 96%
COc1cc2ncnc(Nc3ccc(F)c(Cl)c3)c2cc1OCCCN1CCOCC1 | cell-free assay | – | – | 0.5 µM | remaining signal | 106%
CNCc1ccccc1-c1csc([C@H](C)Nc2nc(C)nc3cc(OC)c(OC)cc23)c1 | cell-free assay | – | competition with immobilised ligand | 1 µM | remaining binding | 100%
FC(F)(F)Oc1cccc(-c2cnc3ccc(-c4ccncc4)nn23)c1 | enzyme activity | inhibitor | radiometric | 5 µM | activity vs control | 106%
Cc1ccc(Nc2nccc(N(C)c3ccc4c(C)n(C)nc4c3)n2)cc1S(N)(=O)=O | enzyme activity | inhibitor | – | 10 µM | inhibition | -2%
Cc1ccc(-n2nc(C(C)(C)C)cc2NC(=O)Nc2ccc(OCCN3CCOCC3)c3ccccc23)cc1 | enzyme activity | inhibitor | – | 10 µM | inhibition | 10%
CCN(CC)CCNC(=O)c1c(C)[nH]c(/C=C2\C(=O)Nc3ccc(F)cc32)c1C | enzyme activity | inhibitor | – | 10 µM | inhibition | 3%
CC(=O)N1CCC(c2ccc(C(=O)NC3=NCCN3)cc2C(F)(F)F)CC1 | cell-free assay | – | competition with immobilised ligand | 1 µM | remaining binding | 71%
